This passage reports IC50 and Activity results from ChEMBL document CHEMBL1138406, “Bioactive pregnanes from Nerium oleander” (J Nat Prod, 2007).

≈ marks a conversion by molar mass, not a printed value.

Assay [1] deals with A549. In words: Cytotoxicity against human A549 cells by MTT assay. The assay is classed as cell-based. Put shortly: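 A549 cells exposed to serial dilutions for 24 h. Viability (%) read by MTT and used to derive IC50. Triplicate cultures.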
(In general: Tetrazolium assays rely on reduction of a dye to a coloured formazan, in cell work by metabolically active cells.)

A further assay concerns WI-38 VA13. In words: Cytotoxicity against human VA13 cells. The class given is cell-based. The method in brief: (§1)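 IC50 in µg/mL, taken as the mean of duplicate determinations.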
The nature of assay [2]: Effect on calcein accumulation in multidrug resistant human 2780 AD cells at 0.25 ug/mL relative to control. The assay is classed as functional. The method in brief:
(§2)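 Calcein (formed from calcein AM by cellular esterase) accumulated in multidrug-resistant ovarian cancer 2780 AD cells. Read in the presence of 0.25, 2.5 or 25 µg/mL test compound and expressed as % of control. Means of triplicate determinations.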

The nature of assay [3]: Cytotoxicity against human WI38 cells. The assay is classed as cell-based. Conditions: WI-38. The method in brief:
as §1

The subject of the next assay is HepG2. As to the kind of experiment: Cytotoxicity against human HepG2 cells. The class given is cell-based. Put shortly: as §1
The subject of assay [4] is A549. As to the kind of experiment: Inhibition of ICAM1 induction in human A549 cells. The assay is classed as functional, cell-based. Put shortly: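 A549 cells pretreated 1 h with a range of test concentrations, then stimulated with IL-1α for 6 h. Surface ICAM-1 detected with primary and secondary antibodies plus enzyme substrate, absorbance at 415 nm. Triplicate cultures, IC50 derived.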

The nature of assay [5]: Effect on calcein accumulation in multidrug resistant human 2780 AD cells at 25 ug/mL relative to control. The class given is functional. Put shortly:
as §2

Assay [6] in a line: Effect on calcein accumulation in multidrug resistant human 2780 AD cells at 2.5 ug/mL relative to control. The class given is functional. Put shortly: as §2
A short description of assay [7]: Effect on calcein accumulation in multidrug resistant human 2780 AD cells at 2.5 ug/mL relative to verapamil. The class given is functional.
Assay [8] is described as follows: Effect on calcein accumulation in multidrug resistant human 2780 AD cells at 25 ug/mL relative to verapamil. The class given is functional.
The nature of assay [9]: Effect on calcein accumulation in multidrug resistant human 2780 AD cells at 0.25 ug/mL relative to verapamil. The assay is classed as functional.

In general, IC50 refers to the concentration needed to halve the response being measured. Take `CC(=O)C1=CC[C@H]2[C@@H]3C=CC4=CC(=O)CC[C@]4(C)[C@H]3C[C@@H](O)[C@]12C` [NERIDIENONE A]: the IC50 was 53.1 µM in the assay with A549 [1] (read-out: IC50); 0.68 µg/mL (≈ 2.08 µM) in the assay on WI-38 VA13; 4.9 µg/mL (≈ 15 µM) in assay [3]; 2.5 µg/mL (≈ 7.66 µM) in the assay on HepG2; 7 µM in the assay with A549 [4] (read-out: IC50). In addition, the Activity is on record as 109% in [2], 107% in assay [5] and 92% in assay [6].

In the case of `C[C@@H](O)[C@H]1CC[C@H]2[C@@H]3C=CC4=CC(=O)CC[C@]4(C)[C@H]3CC(=O)[C@]12C`, the IC50 in the assay with A549 [1] (read-out: IC50) was greater than 300 µM; with WI-38 VA13, 57.4 µg/mL (≈ 175 µM); in assay [3], 66.4 µg/mL (≈ 202 µM); with HepG2 it was 49.2 µg/mL (≈ 150 µM); with A549 [4] (read-out: IC50), greater than 300 µM. For the same compound, the Activity in [7] is on record as 117%; in assay [2], 116%; in [5], 138%; in assay [8], 93%; in [9], 120%; in [6] it was 127%.

For the compound `COc1ccc(CCN(C)CCCC(C#N)(c2ccc(OC)c(OC)c2)C(C)C)cc1OC` (stereo not given) [VERAPAMIL], the Activity is 97% in assay [2], 148% in [5] and 109% in assay [6].

Take `CC(=O)[C@]12O[C@H]1C[C@H]1[C@@H]3C=CC4=CC(=O)CC[C@]4(C)[C@H]3C[C@@H](O)[C@@]12C`: the IC50 in the assay with A549 [1] is greater than 100 µM; with WI-38 VA13, 73.1 µg/mL (≈ 213 µM); in assay [3] it was 51.1 µg/mL (≈ 149 µM); in the assay on HepG2, 62.1 µg/mL (≈ 181 µM); with A549 [4] it was greater than 100 µM. For the same compound, the Activity was 103% in assay [2], 99% in assay [5] and 108% in [6].

In the case of `C[C@]12C(=O)C[C@H]3[C@@H](C=CC4=CC(=O)CC[C@@]43C)[C@@H]1CC[C@@H]2[C@H](O)CO` [NERIDIENONE B], the Activity is on record as 141% in [7]; 110% in assay [2]; 148% in [5]; 100% in assay [8]; 113% in [9]; 154% in assay [6]. Also, the IC50 with WI-38 VA13 was greater than 100 µg/mL; in assay [3], 73.5 µg/mL (≈ 213 µM); with HepG2 it was greater than 100 µg/mL.

Take `C[C@]12C(=O)C[C@H]3[C@@H](C=CC4=CC(=O)CC[C@@]43C)[C@@H]1CC[C@@H]2C(=O)CO`: the IC50 was found to be 87.7 µg/mL (≈ 256 µM) in the assay with WI-38 VA13, 48.1 µg/mL (≈ 140 µM) in [3] and 94.9 µg/mL (≈ 277 µM) in the assay with HepG2. Besides, the Activity is 110% in assay [2], 140% in assay [5] and 105% in assay [6].
